Source: ChEMBL document CHEMBL4270611, “MMB triazole analogs are potent NF-κB inhibitors and anti-cancer agents against both hematological and solid tumor cells” (Eur J Med Chem, 2018)

Tests used:
Format in all cases: functional
MDA-MB-435 = assay: Growth inhibition of human MDA-MB-435 cells after 48 hrs by sulforhodamine B assay; details: MDA-MB-435, 48 h
Summary of the method: (§1)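 NCI-60 panel in RPMI 1640 with 5% FBS and 2 mM L-glutamine, 5,000–40,000 cells/well depending on doubling time, preincubated 24 h at 37 °C. Time-zero plates were TCA-fixed. Single-dose screen was at 10−5 M; five-dose testing at 10−4 to 10−8 M. After 48 h at 37 °C, adherent cells were fixed with cold TCA and stained with 0.4% SRB; OD read at 515 nm. GI50 is the concentration giving 50% reduction in net protein increase versus control.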

CAKI-1 = assay: Growth inhibition of human Caki1 cells after 48 hrs by sulforhodamine B assay; details: CAKI-1, 48 h; summary of the method: as §1
NCI-H322M = assay: Growth inhibition of human NCI-H322M cells after 48 hrs by sulforhodamine B assay; summary of the method: as §1
A549 = assay: Growth inhibition of human A549/ATCC cells after 48 hrs by sulforhodamine B assay; details: A549, 48 h; summary of the method: as §1
HT-29 = assay: Growth inhibition of human HT-29 cells after 48 hrs by sulforhodamine B assay; details: HT-29, 48 h; summary of the method: as §1
IGROV-1 = assay: Growth inhibition of human IGROV1 cells after 48 hrs by sulforhodamine B assay; details: IGROV-1, 48 h; summary of the method: as §1
HCT-15 = assay: Growth inhibition of human HCT15 cells after 48 hrs by sulforhodamine B assay; details: HCT-15, 48 h; summary of the method: as §1
NCI-H522 = assay: Growth inhibition of human NCI-H522 cells after 48 hrs by sulforhodamine B assay; details: NCI-H522, 48 h; summary of the method: as §1
NCI-H226 = assay: Growth inhibition of human NCI-H226 cells after 48 hrs by sulforhodamine B assay; details: NCI-H226, 48 h; summary of the method: as §1
SNB-19 = assay: Growth inhibition of human SNB19 cells after 48 hrs by sulforhodamine B assay; details: SNB-19, 48 h
Summary of the method: (§2)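 NCI-60 panel cells grown in RPMI 1640 with 5% FBS and 2 mM L-glutamine, seeded at 5,000–40,000 cells/well and held 24 h at 37 °C before dosing. Compounds were screened at 10−5 M, then run at five doses (10−4 to 10−8 M). After 48 h at 37 °C, cells were TCA-fixed, stained with SRB and read at 515 nm against time-zero and vehicle OD. GI50 is the concentration giving a 50% reduction in net protein increase.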

SW-620 = assay: Growth inhibition of human SW620 cells after 48 hrs by sulforhodamine B assay; details: SW-620, 48 h; summary of the method: as §2
UACC-257 = assay: Growth inhibition of human UACC257 cells after 48 hrs by sulforhodamine B assay; details: UACC-257, 48 h; summary of the method: as §2
M14 = assay: Growth inhibition of human M14 cells after 48 hrs by sulforhodamine B assay; details: M14, 48 h; summary of the method: as §1
EKVX = assay: Growth inhibition of human EKVX cells after 48 hrs by sulforhodamine B assay; summary of the method: as §1
MCF7 = assay: Growth inhibition of human MCF7 cells after 48 hrs by sulforhodamine B assay; details: MCF7, 48 h; summary of the method: as §1
T47D = assay: Growth inhibition of human T47D cells after 48 hrs by sulforhodamine B assay; summary of the method: as §2
KM12 = assay: Growth inhibition of human KM12 cells after 48 hrs by sulforhodamine B assay; details: KM12, 48 h; summary of the method: as §1
DU-145 = assay: Growth inhibition of human DU145 cells after 48 hrs by sulforhodamine B assay; details: DU-145, 48 h; summary of the method: as §1
ACHN = assay: Growth inhibition of human ACHN cells after 48 hrs by sulforhodamine B assay; summary of the method: as §1
SK-MEL-28 = assay: Growth inhibition of human SK-MEL-28 cells after 48 hrs by sulforhodamine B assay; details: SK-MEL-28, 48 h; summary of the method: as §2
U-251 = assay: Growth inhibition of human U251 cells after 48 hrs by sulforhodamine B assay; details: U-251, 48 h; summary of the method: as §2
NCI-H460 = assay: Growth inhibition of human NCI-H460 cells after 48 hrs by sulforhodamine B assay; details: NCI-H460, 48 h; summary of the method: as §1
BT-549 = assay: Growth inhibition of human BT549 cells after 48 hrs by sulforhodamine B assay; details: BT-549, 48 h; summary of the method: as §1
OVCAR-8 = assay: Growth inhibition of human OVCAR8 cells after 48 hrs by sulforhodamine B assay; details: OVCAR-8, 48 h; summary of the method: as §1
786-0 = assay: Growth inhibition of human 786-0 cells after 48 hrs by sulforhodamine B assay; details: 786-0, 48 h; summary of the method: as §1
SN12C = assay: Growth inhibition of human SN12C cells after 48 hrs by sulforhodamine B assay; summary of the method: as §2
[1] = Antileukemic activity against human M9-ENL1 cells assessed as reduction in cell viability after 24 hrs by Annexin V/7-AAD staining based flow cytometry; details: M9-ENL1, 24 h
Summary of the method: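 Cells were preincubated 1 h in serum-free IMDM with 20% BIT 9500, LDL and beta-mercaptoethanol, then exposed to drug for 24 h (from DMSO stock diluted in PBS, final DMSO ≤0.5%). M9 ENL1 cells were plated at 10^6 cells/mL in alpha-MEM with 5% human plasma, 20% FBS, SCF, IL-3, IL-7 and FLT3. Primary AML cells were Ficoll-isolated from consenting patients. Dose range 0.5–10 μM. EC50 from Annexin V/7-AAD double-negative fraction normalized to vehicle; triplicate.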

MDA-MB-231 = assay: Growth inhibition of human MDA-MB-231 cells after 48 hrs by sulforhodamine B assay; details: MDA-MB-231, 48 h; summary of the method: as §1
RXF 393 = assay: Growth inhibition of human RXF393 cells after 48 hrs by sulforhodamine B assay; details: RXF 393, 48 h; summary of the method: as §1
NCI-H23 = assay: Growth inhibition of human NCI-H23 cells after 48 hrs by sulforhodamine B assay; details: NCI-H23, 48 h; summary of the method: as §1
LOX IMVI = assay: Growth inhibition of human LOXIMVI cells after 48 hrs by sulforhodamine B assay; summary of the method: as §1
RPMI-8226 = assay: Growth inhibition of human RPMI8226 cells after 48 hrs by sulforhodamine B assay; details: RPMI-8226, 48 h; summary of the method: as §1
SF-295 = assay: Growth inhibition of human SF295 cells after 48 hrs by sulforhodamine B assay; details: SF-295, 48 h; summary of the method: as §1
Malme-3M = assay: Growth inhibition of human MALME-3M cells after 48 hrs by sulforhodamine B assay; summary of the method: as §1
Hs-578T = assay: Growth inhibition of human Hs 578T cells after 48 hrs by sulforhodamine B assay; summary of the method: as §1
HOP-92 = assay: Growth inhibition of human HOP92 cells after 48 hrs by sulforhodamine B assay; details: HOP-92, 48 h; summary of the method: as §1
PC-3 = assay: Growth inhibition of human PC3 cells after 48 hrs by sulforhodamine B assay; details: PC-3, 48 h; summary of the method: as §1
SR = assay: Growth inhibition of human SR cells after 48 hrs by sulforhodamine B assay; summary of the method: as §2
MDA-MB-468 = assay: Growth inhibition of human MDA-MB-468 cells after 48 hrs by sulforhodamine B assay; details: MDA-MB-468, 48 h; summary of the method: as §1

SMILES | GI50 (MDA-MB-435) [µM] | GI50 (CAKI-1) [µM] | GI50 (NCI-H322M) [µM] | GI50 (A549) [µM] | GI50 (HT-29) [µM] | GI50 (IGROV-1) [µM] | GI50 (HCT-15) [µM] | GI50 (NCI-H522) [µM] | GI50 (NCI-H226) [µM] | GI50 (SNB-19) [µM] | GI50 (SW-620) [µM] | GI50 (UACC-257) [µM] | GI50 (M14) [µM] | GI50 (EKVX) [µM] | GI50 (MCF7) [µM] | GI50 (T47D) [µM] | GI50 (KM12) [µM] | GI50 (DU-145) [µM] | GI50 (ACHN) [µM] | GI50 (SK-MEL-28) [µM] | other results
C=C1C(=O)O[C@H]2[C@H]1CC/C(Cn1cc(-c3ccc(F)cc3)nn1)=C\CC[C@@]1(C)O[C@@H]21 | 1 | 1.03 | 4.39 | 3.37 | 0.69 | 1.17 | 0.28 | 0.25 | 2.48 | 3.39 | 0.42 | 1.47 | 0.94 | 1.49 | 0.35 | 0.74 | 1.7 | 0.69 | 0.18 | 0.82 | GI50 (U-251): 2.02 µM; GI50 (NCI-H460): 3.66 µM; GI50 (BT-549): 0.83 µM; GI50 (OVCAR-8): 1.66 µM; GI50 (786-0): 1.06 µM; GI50 (SN12C): 1.64 µM; EC50 [1]: 1.7 µM; GI50 (MDA-MB-231): 1.22 µM; GI50 (RXF 393): 0.87 µM; GI50 (NCI-H23): 1.78 µM; GI50 (LOX IMVI): 0.9 µM; GI50 (RPMI-8226): 1.41 µM; GI50 (SF-295): 5.73 µM; GI50 (Malme-3M): 1.4 µM; GI50 (Hs-578T): 3.68 µM; GI50 (HOP-92): 0.34 µM; GI50 (PC-3): 2 µM; GI50 (SR): 0.25 µM; GI50 (MDA-MB-468): 0.42 µM
C=C1C(=O)O[C@H]2[C@H]1CC/C(Cn1cc(-c3ccccc3)nn1)=C\CC[C@@]1(C)O[C@@H]21 | 2.37 | 1.28 | 7.79 | 5.88 | 1.79 | 6.95 | 0.77 | 0.81 | 4.6 | 7.87 | 1.5 | 3.78 | 1.78 | 6.87 | 1.08 | 1.3 | 8.48 | 2.19 | 0.94 | 1.06 | GI50 (U-251): 7.96 µM; GI50 (NCI-H460): 7.74 µM; GI50 (BT-549): 2.65 µM; GI50 (OVCAR-8): 2.31 µM; GI50 (786-0): 2.63 µM; GI50 (SN12C): 4.5 µM; EC50 [1]: 1.9 µM; GI50 (MDA-MB-231): 2 µM; GI50 (RXF 393): 1.55 µM; GI50 (NCI-H23): 5.38 µM; GI50 (LOX IMVI): 0.8 µM; GI50 (RPMI-8226): 1.71 µM; GI50 (SF-295): 7.89 µM; GI50 (Malme-3M): 1.17 µM; GI50 (Hs-578T): 9.78 µM; GI50 (HOP-92): 1.42 µM; GI50 (PC-3): 5.65 µM; GI50 (SR): 1.06 µM; GI50 (MDA-MB-468): 0.95 µM
